# Experimental data reported in ChEMBL document CHEMBL5136964, “Truncated S-MGBs: towards a parasite-specific and low aggregation chemotype” (RSC Med Chem, 2021).
# Tests used:
# Enterococcus faecalis = assay: Antibacterial activity against Enterococcus faecalis ATCC 51299 measured after 18 hrs by two-fold serial dilution method; format: functional
# [1] = tested on: Trypanosoma brucei brucei; assay: Antiparasitic activity against bloodstream form of Trypanosoma brucei brucei Lister 427 measured after 48 hrs by alamar blue assay; format: functional
# Staphylococcus aureus = assay: Antibacterial activity against Staphylococcus aureus ATCC 43300 measured after 18 hrs by two-fold serial dilution method; format: functional
# [2] = Diffusion coefficient of compound in 50% v/v pH 5 sodium acetate buffer in DMSO-d6 at 1.5 mM by DOSY analysis; format: physicochemical; conditions: pH 5, 1500 µM
# [3] = Aggregation property of compound in 0.1 M pH 5 sodium acetate buffer at 1.5 mM by 1H-NMR spectra analysis; format: physicochemical; conditions: pH 5, 1500 µM
# [4] = Aggregation property of compound in 45% DMSO-d6:55% 0.1 M pH 5 sodium acetate buffer at 1.5 mM by 1H-NMR spectra analysis; format: physicochemical; conditions: pH 5, 1500 µM
# How it was run: (§1)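 Proton NMR series at a fixed 1.5 mM S-MGB. DMSO-d6 was stepped down by 5% from 80% to 25% by adding 0.1 M pH 5 sodium acetate buffer, giving twelve solvent compositions per compound.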
# DNA = assay: Binding affinity to DNA (unknown origin) assessed as change in melting temperature at 2:1 compound to DNA ratio by UV-visible spectrophotometry; format: nucleic-acid assay
# How it was run: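 Duplex oligomer at 6 × 10⁻⁶ M in 10 mM PBS (pH 7.4) with 50 mM NaCl was annealed (90 °C, then unaided cooling) and mixed at 2 S-MGB:1 helix; the reference had no ligand. Samples were heated 10–90 °C and cooled 80–10 °C at 0.5 °C min⁻¹, with A260 recorded. Tm came from a Boltzmann sigmoid fit; three repeats.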
# [5] = Aggregation property of compound at 1.5 mM by 1H-NMR spectra analysis; conditions: 1500 µM
# [6] = Resistance factor, ratio of EC50 for bloodstream form of diminazene-resistant Trypanosoma congolense DimR to EC50 for bloodstream form of wild-type Trypanosoma congolense; format: functional
# How it was run: (§2)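 The ratio was taken from Alamar Blue EC50s for resistant and wild-type IL3000 bloodstream-form T. congolense. Cells at 2.5×10^5 per mL were grown at 34 °C in 5% CO2 in supplemented MEM with compound for 48 h, then with resazurin for 24 h.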
# [7] = tested on: Trypanosoma brucei brucei; assay: Antiparasitic activity against bloodstream form of tbat1-/- deficient Trypanosoma brucei brucei measured after 48 hrs by alamar blue assay; format: functional, organism-based
# Trypanosoma vivax = assay: Antitrypanosomal activity against Trypanosoma vivax STIB 719 by [3H]-hypoxanthine incorporation assay; format: functional, organism-based
# [8] = Resistance factor, ratio of EC50 for bloodstream form of tbat1-/- deficient Trypanosoma brucei brucei to EC50 for wild-type bloodstream form of Trypanosoma brucei brucei; format: functional
# Trypanosoma congolense [9] = assay: Antitrypanosomal activity against bloodstream form of Trypanosoma congolense IL3000 measured after 48 hrs by alamar blue assay; format: functional, organism-based; conditions: IL3000, 48 h
# How it was run: (§3)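 Bloodstream-form T. congolense IL3000 and derived diminazene-resistant lines were grown at 34 °C in humidified 5% CO2 in supplemented MEM with 20% goat serum. Cells at 2.5×10^5 per mL were seeded into serial compound dilutions and incubated 48 h. 0.49 mM resazurin solution was then added for a further 24 h.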
# Trypanosoma congolense [10] = assay: Antitrypanosomal activity against bloodstream form of Trypanosoma congolense measured after 48 hrs by alamar blue assay; format: functional, organism-based; how it was run: as §3
# [11] = Resistance factor, ratio of EC50 for bloodstream form of diminazene-resistant Trypanosoma congolense EMS MUT DimR to EC50 for wild-type bloodstream form of Trypanosoma congolense; format: functional; how it was run: as §2
# Trypanosoma congolense [12] = assay: Antitrypanosomal activity against bloodstream form of diminazene-resistant Trypanosoma congolense DimR measured after 48 hrs by alamar blue assay; format: functional, organism-based; how it was run: as §3
# [13] = tested on: Trypanosoma brucei brucei; assay: Antiparasitic activity against wild-type Trypanosoma brucei brucei measured after 48 hrs by alamar blue assay; format: functional, organism-based
# [14] = Resistance factor, ratio of EC50 for bloodstream form of Trypanosoma brucei brucei B48 to EC50 for wild-type bloodstream form of Trypanosoma brucei brucei; format: functional
# Trypanosoma congolense [15] = assay: Antitrypanosomal activity against bloodstream form of diminazene-resistant Trypanosoma congolense EMS MUT DimR measured after 48 hrs by alamar blue assay; format: functional, organism-based; how it was run: as §3
# [16] = tested on: Trypanosoma brucei brucei; assay: Antiparasitic activity against bloodstream form of Trypanosoma brucei brucei B48 measured after 48 hrs by alamar blue assay; format: functional, organism-based; conditions: B48, 48 h
# [17] = Cytotoxicity against rat L6 cells assessed as reduction in cell viability measured after 69 hrs by alamar blue assay; format: toxicity, cell-based
# [18] = Aggregation property of compound in 70% v/v 0.1 M pH 5 sodium acetate buffer in DMSO-d6 at 1.5 mM by 1H-NMR spectra analysis; format: physicochemical; conditions: pH 5, 1500 µM; how it was run: as §1
# Leishmania donovani = assay: Antileishmanial activity against Leishmania donovani MHOM/ET/67:LV82 amastigotes infected in BMDM cell measured after 48 hrs by luciferase assay; format: functional, organism-based; conditions: MHOM/ET/67:LV82, BMDM
# How it was run: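 Bone marrow-derived macrophages (0.5×10^5/well) were infected at a 20:1 […] ratio with luciferase-expressing L. donovani LV82. Free parasites were removed at 24 h post-infection, then doubling dilutions were added, starting at 25 or 20 μg mL⁻¹ from a 1 mg mL⁻¹ DMSO stock. At 72 h, luciferin (150 μg mL⁻¹) was added and bioluminescence suppression read against controls.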
Structure (SMILES),MIC80 (Enterococcus faecalis) [µM],EC50 [1] [nM],MIC80 (Staphylococcus aureus) [µM],ΔTm (DNA) [°C],also measured
Cn1cc(NC(=O)c2cc(NC(=O)c3ccc(/C=C/c4cnc5ccccc5c4)cc3)cn2C)cc1C(=O)NCCN1CCOCC1 [MGB-BP-3],0.78,< 190,0.2,20,D [2]: 1.07 10^-10 m²/s; Activity [3]: Active; Activity [4]: Active; Activity [5]: Active
COc1cccc(/C=C/c2ccc(C(=O)Nc3cc(C(=O)N4CCN(C)CC4)n(C)c3)cc2)c1,> 50,> 50000,> 50,0,
CN[C@H](CC(C)C)C(=O)N[C@H]1C(=O)N[C@@H](CC(N)=O)C(=O)N[C@H]2C(=O)N[C@H]3C(=O)N[C@H](C(=O)N[C@H](C(=O)O)c4cc(O)cc(O)c4-c4cc3ccc4O)[C@H](O)c3ccc(c(Cl)c3)Oc3cc2cc(c3O[C@@H]2O[C@H](CO)[C@@H](O)[C@H](O)[C@H]2O[C@H]2C[C@](C)(N)[C@H](O)[C@H](C)O2)Oc2ccc(cc2Cl)[C@H]1O [VANCOMYCIN],6.25,,0.39,,
COc1cccc(/C=C/c2ccc(C(=O)Nc3cc(C(=O)NN(C)C)n(C)c3)cc2)c1,,,,0,
COc1ccc(/C=C/c2ccc(C(=O)Nc3cc(C(=O)Nc4cc(C(=O)NCCN5CCOCC5)n(C)c4)n(C)c3)cn2)cc1,3.12,1560,1.56,12,
COc1ccc(/C=C/c2ccc(C(=O)Nc3cc(C(=O)N4CCN(C)CC4)n(C)c3)cn2)cc1,> 50,> 50000,> 50,0,
N=C(N)c1ccc(/N=N/Nc2ccc(C(=N)N)cc2)cc1 [DIMINAZENE],,500,,,Ratio EC50 [6]: 9.5; EC50 [7]: 180 nM; EC50 (Trypanosoma vivax): 170 nM; Ratio EC50 [8]: 5.9; EC50 (Trypanosoma congolense [9]): 130 nM; EC50 (Trypanosoma congolense [10]): 200 nM; Ratio EC50 [11]: 10.9; EC50 (Trypanosoma congolense [12]): 2100 nM; EC50 [13]: 30 nM; Ratio EC50 [14]: 2.6; EC50 (Trypanosoma congolense [15]): 2300 nM; EC50 [16]: 80 nM
COc1cccc(/C=C/c2ccc(C(=O)Nc3cc(C(=O)Nc4cc(C(=O)NCCN5CCOCC5)n(C)c4)n(C)c3)cc2)c1,25,780,6.25,10,
COc1ccc(/C=C/c2ccc(C(=O)Nc3cc(C(=O)NN(C)C)n(C)c3)cn2)cc1,> 50,> 50000,> 50,0,
COc1cccc(/C=C/c2ccc(C(=O)Nc3cc(C(=O)NCCN4CCOCC4)n(C)c3)cc2)c1,> 50,> 50000,> 50,0,
CN1CCN(C(=O)c2cc(NC(=O)c3ccc(/C=C/c4cnc5ccccc5c4)cc3)cn2C)CC1,,,,2,
Cn1cc(NC(=O)c2ccc(/C=C/c3cnc4ccccc4c3)cc2)cc1C(=O)NCCN1CCOCC1,> 50,3120,> 50,10,Ratio EC50 [6]: 0.9; EC50 [7]: 550 nM; EC50 (Trypanosoma vivax): 760 nM; Ratio EC50 [8]: 0.5; EC50 (Trypanosoma congolense [9]): 870 nM; EC50 (Trypanosoma congolense [10]): 3400 nM; Ratio EC50 [11]: 0.9; EC50 (Trypanosoma congolense [12]): 3100 nM; EC50 at 69 h [17]: 6700 nM; D [2]: 1.75 10^-10 m²/s; EC50 [13]: 1200 nM; Activity [3]: Active; Activity [4]: Active; Ratio EC50 [14]: 0.5; EC50 (Trypanosoma congolense [15]): 3200 nM; Activity [18]: Active; EC50 (Leishmania donovani): 1600 nM; Activity [5]: Active; EC50 [16]: 600 nM
